Bioassay records: PubChem BioAssay, Johns Hopkins Ion Channel Center
KCNK9 block: KCNK9 potassium channel inhibitors, primary screen, HEK293 cells, thallium flux | Potassium channel subfamily K member 9 (Homo sapiens), Q9NPC2 | B-score at 10 µM | actives 1.2% (n = 310,000) | FluxOR thallium flux fluorescence; stronger effect = lower value;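 active = ratio B-score over 3 SD below the library mean, with starting fluorescence within 5 SD of its mean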;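 note: negative B-score means less thallium flux so channel inhibition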
hERG protect: hERG rescue from dofetilide block, primary screen, cell-based, CHO-hERG, FluxOR thallium flux, dofetilide IC70 | Voltage-gated inwardly rectifying potassium channel KCNH2 (Homo sapiens), Q12809 | dofetilide IC70 present | activation (rescue from dofetilide block), less the hit threshold, % at 10 µM | actives 0.51% (n = 310,000);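 active = activation above the mean of controls blocked by dofetilide plus 5 SD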;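 note: thallium influx through hERG after potassium depolarization seen as dye fluorescence rise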
Target sequence (Q12809 whole entry, looked up): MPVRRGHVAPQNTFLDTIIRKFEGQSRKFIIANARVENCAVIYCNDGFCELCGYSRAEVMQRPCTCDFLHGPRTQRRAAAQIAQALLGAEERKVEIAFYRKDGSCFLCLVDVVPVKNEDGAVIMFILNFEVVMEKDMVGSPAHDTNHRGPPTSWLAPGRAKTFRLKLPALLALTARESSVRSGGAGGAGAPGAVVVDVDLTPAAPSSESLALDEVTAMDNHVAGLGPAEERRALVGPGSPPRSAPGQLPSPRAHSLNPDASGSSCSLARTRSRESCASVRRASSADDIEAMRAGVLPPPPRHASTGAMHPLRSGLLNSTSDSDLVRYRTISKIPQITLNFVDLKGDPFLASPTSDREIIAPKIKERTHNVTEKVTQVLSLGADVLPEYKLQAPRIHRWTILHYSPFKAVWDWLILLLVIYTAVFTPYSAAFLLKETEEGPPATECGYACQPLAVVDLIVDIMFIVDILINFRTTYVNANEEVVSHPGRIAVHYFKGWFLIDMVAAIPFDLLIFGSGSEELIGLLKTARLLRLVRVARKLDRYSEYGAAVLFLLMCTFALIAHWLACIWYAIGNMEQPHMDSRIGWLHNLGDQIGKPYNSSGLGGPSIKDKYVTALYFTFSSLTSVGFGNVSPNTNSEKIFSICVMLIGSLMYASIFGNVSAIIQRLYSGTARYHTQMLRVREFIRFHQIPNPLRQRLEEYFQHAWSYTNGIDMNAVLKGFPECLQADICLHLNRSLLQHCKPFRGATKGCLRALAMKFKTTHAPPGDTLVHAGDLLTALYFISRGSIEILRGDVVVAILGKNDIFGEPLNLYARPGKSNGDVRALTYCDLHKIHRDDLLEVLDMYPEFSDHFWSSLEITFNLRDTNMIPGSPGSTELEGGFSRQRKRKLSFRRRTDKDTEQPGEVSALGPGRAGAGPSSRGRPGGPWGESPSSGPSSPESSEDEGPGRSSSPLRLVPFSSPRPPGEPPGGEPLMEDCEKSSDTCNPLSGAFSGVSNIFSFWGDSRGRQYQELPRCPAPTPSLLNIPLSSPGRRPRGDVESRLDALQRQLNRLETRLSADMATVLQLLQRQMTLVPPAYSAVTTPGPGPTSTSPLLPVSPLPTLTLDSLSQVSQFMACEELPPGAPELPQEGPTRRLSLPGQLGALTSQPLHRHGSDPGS
Kir21 block: inhibitors of mouse Kir2.1 inward-rectifier potassium channel; AID 1672, 2009; actives 0.85% (n = 310,000); B-score at 10 µM; HEK293-Kir2.1, FluxOR thallium flux fluorescence; stronger effect = lower value; Inward rectifier potassium channel 2 (Mus musculus), P35561;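 active = fluorescence ratio B-score at or below minus 3 SD of library scores, with starting-brightness B-score within 2 SD, cut at about -4.2 in these data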;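 note: channel flux triggered by added potassium and thallium sulfate stimulus; B-score of peak minus minimum fluorescence over baseline after thallium stimulus; more negative B-score means stronger Kir2.1 block with less thallium influx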
KCNQ1 pot: potentiators or activators of KCNQ1 channel, primary screen, cell-based, thallium flux, high-throughput; Potassium voltage-gated channel subfamily KQT member 1 (Homo sapiens), P51787; CHO-K1 KCNQ1, thallium flux FluxOR fluorescence; stronger effect = higher value; B-score at 10 µM; actives 0.35% (n = 310,000); AID 2648, 2010;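 active = fluorescence ratio B-score, a plate-corrected score, at least three library SD, with initial intensity B-score within 5 SD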
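Test system: CHO-K1 cells stably expressing KCNQ1 / Medium: assay buffer / Also added: depolarizing K+/Tl+ stimulus, K2SO4 and Tl2SO4 each 12.5 mM in 5x stock / Incubation: 90 min dye loading and 20 min compound exposure, both at room temperature / Signal: thallium influx via FluxOR fluorescence, kinetic imaging / Evaluation: B score of baseline-normalized fluorescence ratio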
KCNK3 inh: human KCNK3 channel inhibitors, primary screen, CHO cells, FluxOR thallium flux, B-score; B-score at 10 µM; FluxOR fluorescence; stronger effect = lower value; actives 0.84% (n = 340,000); Potassium channel subfamily K member 3 (Homo sapiens), O14649;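 active = B-score under library mean minus 4 SD, starting fluorescence ratio at most library mean plus 5 SD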;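 note: more negative B-score means stronger inhibition of thallium flux through KCNK3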
KCNQ1 inh: inhibitors of human KCNQ1 channel, primary screen, cell-based, thallium flux, high-throughput | Potassium voltage-gated channel subfamily KQT member 1 (Homo sapiens), P51787 | CHO-K1 KCNQ1, FluxOR thallium flux fluorescence; stronger effect = higher value | B-score at 10 µM | actives 1.3% (n = 310,000) | AID 2642, 2010;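 active = compounds whose thallium flux B-score, printed positive for inhibition, exceeds three library SD while starting fluorescence stays within three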;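 note: channel opened by potassium depolarization with thallium stimulus after 20 min compound exposure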
KCNK9 block conf: KCNK9 potassium channel inhibitors, confirmation, HEK293 cells, thallium flux, duplicate; actives 43% (n = 4,900); FluxOR thallium flux fluorescence; AID 492992, 2010; inhibition, % at 10 µM; shares compounds with KCNK9 block;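 active = thallium signal inhibited by more than 5 SD of the compound-free buffer control wells, on both duplicate plates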
Kir2-1 spec: mouse Kir2.1 channel inhibition, confirmation, selectivity assay for KCNK9 modulator project, cell-based, HEK293, thallium flux | shares compounds with KCNK9 block | Kir2.1 cells, FluxOR thallium flux fluorescence | inhibition, % at 10 µM | actives 4% (n = 4,900);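 active = thallium signal drop more than 5 SD beyond the mean of the no-compound control wells, seen in both duplicate plates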;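 note: signal is fluorescence rise after thallium addition divided by baseline fluorescence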
HEK293 Tl ctr: thallium flux in non-induced HEK293 cells, confirmation, counter-screen for KCNK9 inhibitor project, cell-based, second counter screen, non-induced KCNK9-HEK293 | shares compounds with KCNK9 block | FluxOR thallium flux | inhibition, % at 10 µM | actives 40% (n = 4,900);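 active = thallium signal drop beyond 5 SD of the untreated control mean, on both duplicate plates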
Each line names hits and unclear results; the compound was inactive in the other large screens (follow-up assays come after a bar, where shown). Sampled rows, rich in hits. Any-hit rate of the full collection: about 3.7%.

COc1ccc(NS(=O)(=O)c2ccc3nc(COc4cccc5ccccc45)[nH]c3c2)cc1	none | KCNK9 block conf inactive | Kir2-1 spec inactive | HEK293 Tl ctr inactive
Cc1cc(C(=O)Nc2ccccc2N2CCCCC2)no1	none
O=C(Nc1cccc(Cl)c1)c1ccc(NC2=NC3CS(=O)(=O)CC3S2)cc1 (stereo not drawn)	none
CCOC(=O)c1sc2nc(CC(=O)OC)nc(NCc3ccc(F)cc3)c2c1C	none
COc1ccccc1C(CC(=O)c1ccccc1)CC(=O)c1ccccc1	KCNK9 block -8.6 | KCNK9 block conf 30% | Kir2-1 spec inactive | HEK293 Tl ctr 31%
CCc1nc(SCC(=O)N2c3ccccc3Sc3ccccc32)c2ccccc2n1	none
CN1CCN(NC(=O)CSc2ccc(Cl)cc2Cl)CC1	none
CCOC(=O)[C@@H]1[C@H]2COc3ccc(Br)cc3[C@@H]2N2C(=O)N(c3ccccc3)C(=O)[C@@]12C	KCNK9 block -9 | KCNK9 block conf 52% | Kir2-1 spec inactive | HEK293 Tl ctr 30%
COc1ccc(OC)c(C(=O)CN2CCN(S(=O)(=O)c3ccc(Br)cc3)CC2)c1	none | KCNK9 block conf inactive | Kir2-1 spec inactive | HEK293 Tl ctr inactive
COc1ccccc1C1CCN(Cc2cccc3ccccc23)CC1	none | KCNK9 block conf inactive | Kir2-1 spec inactive | HEK293 Tl ctr 27%
COc1cccc(OCC(=O)NNC(=O)c2ccc3ccccc3c2)c1	none
O=C(NCCCn1ccnc1)C1CCCN(S(=O)(=O)c2ccc(F)cc2)C1 (stereo not drawn)	none
COC(=O)c1sccc1NC(=O)Nc1ccc(C(C)=O)cc1	none
CCOc1ccccc1CNS(=O)(=O)c1ccc2c(c1)oc(=O)n2C	none
O=c1[nH]c(NNC(=S)NC2CCCCC2)nc2c1C1(CCCC1)Cc1ccccc1-2	KCNQ1 inh 6 | KCNK9 block conf inactive | Kir2-1 spec inactive | HEK293 Tl ctr inactive
c1ccc(CNc2ncnc3sc4c(c23)CCCC4)nc1	none
O=C(c1sc2ccccc2c1Cl)N1CCN(c2ccccc2F)CC1	none | KCNK9 block conf inactive | Kir2-1 spec inactive | HEK293 Tl ctr inactive
O=C(N/N=C/c1cccnc1)c1sc2ccccc2c1Cl	none
CCC1=NN(C(=O)COc2ccccc2)C(O)(c2ccc(Br)cc2)C1 (stereo not drawn)	KCNK9 block -17 | KCNK9 block conf 52% | Kir2-1 spec inactive | HEK293 Tl ctr 35%
O=C(CCl)N(c1ccc(Cl)cc1)c1c[nH]c2ccccc12	none | KCNK9 block conf inactive | Kir2-1 spec inactive | HEK293 Tl ctr inactive
CCOc1cc(N2CCOCC2)c(OCC)cc1NC(=O)COC(=O)c1c(CC)noc1C	none (no result: KCNK9 block, hERG protect, Kir21 block, KCNQ1 pot, KCNQ1 inh)
CC(=O)Nc1cc2c(c([N+](=O)[O-])c1C)C(C)(C)CC2(C)C	none (no result: KCNK9 block, hERG protect, Kir21 block, KCNQ1 pot, KCNQ1 inh)
O=C1C=C(c2ccc(C(=O)O)c(Cl)c2)C[C@@H](c2ccc3c(c2)OCO3)C1	none (no result: KCNK9 block, hERG protect, Kir21 block, KCNQ1 pot, KCNQ1 inh)
O=c1c2c3nc4ccccc4nc3n(Cc3ccccc3)c2ncn1Cc1ccco1	none (no result: KCNK9 block, hERG protect, Kir21 block, KCNQ1 pot, KCNQ1 inh)
COC(=O)c1ccc(NC(=S)NC2CCCCC2)cc1	none
COc1ccc(-c2c(C#N)c(SCc3c(C)noc3C)nc3c2C(=O)CC(C)(C)C3)cc1	none
CC(C)(C)c1ccc(C(=O)NCC2CCCN2S(=O)(=O)c2ccccc2)cc1 (stereo not drawn)	none | KCNK9 block conf inactive | Kir2-1 spec inactive | HEK293 Tl ctr inactive
CCC/C(O)=C1\C(=O)CC(C)(C)CC1=NCc1ccccc1	none
Cn1cc(C(=O)NCCc2ccccc2)c(=O)c2cc(S(=O)(=O)N3CCOCC3)ccc21	none (no result: KCNK9 block, hERG protect, Kir21 block, KCNQ1 pot, KCNQ1 inh)
COc1ccc(CN2CCN(S(=O)(=O)c3ccc(C)cc3)CC2)cc1Br	none | KCNK9 block conf inactive | Kir2-1 spec inactive | HEK293 Tl ctr inactive
CCOC(=O)Cc1nnc(NC(=O)C(CC)Sc2nnc3c4ccccc4n(C)c3n2)s1 (stereo not drawn)	none
CCOc1ccccc1OCCOCCOc1ccccc1[N+](=O)[O-]	none | KCNK9 block conf inactive | Kir2-1 spec inactive | HEK293 Tl ctr inactive
Cc1ccc(C)c(N2CCN(C(=O)C3CCCCN3S(=O)(=O)c3ccc(F)cc3)CC2)c1 (stereo not drawn)	KCNK9 block -19 | KCNK9 block conf 30% | Kir2-1 spec inactive | HEK293 Tl ctr 30%
Cc1cccc(COCC(Cc2ccccc2)N2CCN(C(=O)c3cccc(C)c3)CCC2=O)c1 (stereo not drawn)	none | KCNK9 block conf inactive | Kir2-1 spec inactive | HEK293 Tl ctr inactive
O=C(N/N=C/c1ccccc1F)NC12CC3CC(CC(C3)C1)C2	none
